Drawing on ChEMBL document CHEMBL4732208, “Discovery of novel N-alkylcytidines as promising antimicrobial agents” (Eur J Med Chem, 2021), this text covers MIC and CC50 for 16 molecules.

≈ marks a conversion by molar mass, not a printed value.

A word on the MIC: it is the least concentration at which growth counts as inhibited. As usually defined, the CC50 is the concentration at which the toxic effect on the cells reaches its halfway point. High values mean better tolerance by the cells, low ones harm at low concentration.

In one series the test system is Micrococcus luteus. As to the kind of experiment: Antibacterial activity against Micrococcus luteus NCTC 8340. Type of series: functional. In a few lines:
(§1)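 Strains grown in modified Gause's nutrient medium N 2, inoculum 10⁶ cells/ml. Test compound dissolved in 50% aqueous methanol, added at ten volume percent of the medium. Growth controls: medium without additions, medium with solvent mixture, and clinical antibiotics (amikacin, ciprofloxacin, isoniazid, rifampicin, oxacillin, vancomycin).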

Series [1] is described as follows: Cytotoxicity against human A549 cells by MTT assay. Type of series: cell-based. A digest of the protocol: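 Adherent A549 cells passaged in DMEM with 10% fetal calf serum and 2 mM glutamine, at 37 °C, 5% CO2, 90% humidity. MTT test. CC50 is the concentration that inhibits culture growth by 50%.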
A general note: Formazan colour is commonly taken as a measure of viable cells.

Series [2] relates to Leuconostoc mesenteroides. As to the kind of experiment: Antibacterial activity against Leuconostoc mesenteroides VKPM B-4177. Type of series: functional. A digest of the protocol:
as §1

Series [3] relates to Mycolicibacterium smegmatis. As to the kind of experiment: Antibacterial activity against Mycobacterium smegmatis VKPM Ac-1339. Type of series: functional. A digest of the protocol:
as §1

Series [4] deals with Staphylococcus aureus. As to the kind of experiment: Antibacterial activity against Staphylococcus aureus FDA 209 P. Type of series: functional. In a few lines:
as §1

The test system of another series is Bacillus subtilis. As to the kind of experiment: Antibacterial activity against Bacillus subtilis ATCC 6633. Type of series: functional. A digest of the protocol: as §1
In series [5] the test system is Mycolicibacterium smegmatis. As to the kind of experiment: Antibacterial activity against Mycobacterium smegmatis mc2155. Type of series: functional. In a few lines: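 Strains were grown in modified Gause's nutrient medium N 2 at 10⁶ cells/ml. The compound was dissolved in 50% aqueous methanol and added at 10 volume percent of the medium. Controls were untreated cultures, medium with the solvent mixture, and clinical antibiotics.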

Series [6] relates to Staphylococcus aureus. As to the kind of experiment: Antibacterial activity against Staphylococcus aureus INA 00761. Type of series: functional. In a few lines:
as §1

`CCCCCCCCCCNc1ccn([C@@H]2O[C@H](CO)[C@@H](O)[C@H]2O)c(=O)n1`: the MIC (in the series on Micrococcus luteus; in series [2]; in series [3]; against Staphylococcus aureus [4]; in the series on Bacillus subtilis; in series [5]) was > 200 µM in each case. The minimum inhibitory concentration (MIC) against Staphylococcus aureus [6] was > 200 µM. The molecule further came in with a CC50 in series [1] of 90 µM.

Regarding `CCCCCCCCCCCCCCNc1ccn([C@H]2C[C@H](O)[C@@H](CO)O2)c(=O)n1`, the minimum inhibitory concentration (MIC) (against Micrococcus luteus; in series [2]; in series [3]; against Staphylococcus aureus [4]; in the series on Bacillus subtilis; in series [5]) was > 200 µM each time. Further, the MIC in the series with Staphylococcus aureus [6] is > 200 µM. The molecule further came in with a CC50 in series [1] of 90 µM.

On to `CO[C@H]1/C=C/O[C@@]2(C)Oc3c(C)c(O)c4c(O)c(c(/C=N/N5CCN(C)CC5)c(O)c4c3C2=O)NC(=O)/C(C)=C\C=C\[C@H](C)[C@H](O)[C@@H](C)[C@@H](O)[C@@H](C)[C@H](OC(C)=O)[C@@H]1C` [RIFAMPIN], for which the results for the minimum inhibitory concentration (MIC) in series [3] and in series [5] were 10 µM (≈ 8.23 µg/mL) and 5 µM (≈ 4.11 µg/mL), respectively.

Consider `O=C(O)c1cn(C2CC2)c2cc(N3CCNCC3)c(F)cc2c1=O` [CIPROFLOXACIN], for which the MIC came out at 12 µM (≈ 3.98 µg/mL) in series [3], 3 µM (≈ 0.994 µg/mL) in the series on Staphylococcus aureus [4], 15 µM (≈ 4.97 µg/mL) in series [5] and 12 µM (≈ 3.98 µg/mL) against Staphylococcus aureus [6].

Regarding `CCCCCCCCNc1ccn([C@H]2C[C@H](O)[C@@H](CO)O2)c(=O)n1`, the MIC (against Micrococcus luteus; in series [2]; in series [3]; in the series with Staphylococcus aureus [4]; with Bacillus subtilis; in series [5]) was > 200 µM in each case. In addition, in the series on Staphylococcus aureus [6], the MIC was > 200 µM. In series [1], this molecule yielded a CC50 of 90 µM.

Consider `CCCCCCCCCCNc1ccn([C@H]2C[C@H](O)[C@@H](CO)O2)c(=O)n1`, for which the MIC against Micrococcus luteus is 140 µM (≈ 51.4 µg/mL); in series [2], 140 µM (≈ 51.4 µg/mL); in series [3], 140 µM (≈ 51.4 µg/mL); with Staphylococcus aureus [4], > 140 µM; in the series on Bacillus subtilis, 140 µM (≈ 51.4 µg/mL); in series [5] it was 140 µM (≈ 51.4 µg/mL). Further, the minimal inhibitory concentration (MIC) in the series on Staphylococcus aureus [6] is > 140 µM. Besides, the CC50 in series [1] came out at 200 µM.

Regarding `CCCCCCNc1nc(=O)n([C@H]2C[C@H](O)[C@@H](CO)O2)cc1C`, the MIC (against Micrococcus luteus; in series [2]; in series [3]; against Staphylococcus aureus [4]; in the series with Bacillus subtilis; in series [5]) was > 200 µM in each case. Further, the minimum inhibitory concentration (MIC) against Staphylococcus aureus [6] was > 200 µM. The molecule further gave a 50% cytotoxic concentration (CC50) in series [1] of 90 µM.

On to `NCC[C@H](O)C(=O)N[C@@H]1C[C@H](N)[C@@H](O[C@H]2O[C@H](CN)[C@@H](O)[C@H](O)[C@H]2O)[C@H](O)[C@H]1O[C@H]1O[C@H](CO)[C@@H](O)[C@H](N)[C@H]1O` [AMIKACIN], for which the MIC stood at 1 µM (≈ 0.586 µg/mL) against Micrococcus luteus; 29 µM (≈ 17 µg/mL) in series [3]; 3.4 µM (≈ 1.99 µg/mL) in the series on Staphylococcus aureus [4]; 7 µM (≈ 4.1 µg/mL) with Bacillus subtilis; 50 µM (≈ 29.3 µg/mL) in series [5]; 5 µM (≈ 2.93 µg/mL) in the series on Staphylococcus aureus [6].

Take `O=c1nc(NCCCCc2ccccc2)ccn1[C@H]1C[C@H](O)[C@@H](CO)O1`: the minimum inhibitory concentration (MIC) (against Micrococcus luteus; in series [2]; in series [3]; in the series on Staphylococcus aureus [4]; in the series on Bacillus subtilis; in series [5]) was > 200 µM in each case. Moreover, in the series with Staphylococcus aureus [6], the MIC was > 200 µM. Half-maximal cytotoxicity in series [1] (CC50) was put at 90 µM.

For `Cc1onc(-c2ccccc2)c1C(=O)N[C@@H]1C(=O)N2[C@@H]1SC(C)(C)[C@@H]2C(=O)O` [OXACILLIN], the minimum inhibitory concentration (MIC) against Staphylococcus aureus [4] stood at 2.5 µM (≈ 1 µg/mL); against Staphylococcus aureus [6] it was 80 µM (≈ 32.1 µg/mL).

In the case of `CN[C@H](CC(C)C)C(=O)N[C@H]1C(=O)N[C@@H](CC(N)=O)C(=O)N[C@H]2C(=O)N[C@H]3C(=O)N[C@H](C(=O)N[C@H](C(=O)O)c4cc(O)cc(O)c4-c4cc3ccc4O)[C@H](O)c3ccc(c(Cl)c3)Oc3cc2cc(c3O[C@@H]2O[C@H](CO)[C@@H](O)[C@H](O)[C@H]2O[C@H]2C[C@](C)(N)[C@H](O)[C@H](C)O2)Oc2ccc(cc2Cl)[C@H]1O` [VANCOMYCIN], the MIC in series [2] is > 275 µM.

With `CCCCCCCCNc1ccn([C@@H]2O[C@H](CO)[C@@H](O)[C@H]2O)c(=O)n1`, the MIC (against Micrococcus luteus; in series [2]; in series [3]; against Staphylococcus aureus [4]; in the series with Bacillus subtilis; in series [5]) was > 200 µM in each case. Also, the MIC against Staphylococcus aureus [6] was > 200 µM. The same molecule had a CC50 in series [1] of 90 µM.

As for `Cc1cn([C@H]2C[C@H](O)[C@@H](CO)O2)c(=O)nc1NCCc1ccccc1`, the minimal inhibitory concentration (MIC) (with Micrococcus luteus; in series [2]; in series [3]; against Staphylococcus aureus [4]; in the series with Bacillus subtilis; in series [5]) was > 200 µM each time. Further, the minimum inhibitory concentration (MIC) in the series on Staphylococcus aureus [6] was > 200 µM. Moreover, it took 90 µM to reach half-maximal cytotoxicity in series [1] (CC50).

Regarding `CCCCCCCCCCCCNc1ccn([C@H]2C[C@H](O)[C@@H](CO)O2)c(=O)n1`, the MIC (with Micrococcus luteus; in series [2]; in series [3]; in the series with Staphylococcus aureus [4]; in the series with Bacillus subtilis; in series [5]) was 70 µM (≈ 27.7 µg/mL) throughout. Moreover, the MIC with Staphylococcus aureus [6] was 70 µM (≈ 27.7 µg/mL). In series [1], the CC50 turned out to be 100 µM.

As to `COCCOCCOCCNc1nc(=O)n([C@H]2C[C@H](O)[C@@H](CO)O2)cc1C`, the minimal inhibitory concentration (MIC) (against Micrococcus luteus; in series [2]; in series [3]; with Staphylococcus aureus [4]; against Bacillus subtilis; in series [5]) was > 200 µM each time. In addition, the minimal inhibitory concentration (MIC) against Staphylococcus aureus [6] is > 200 µM. In series [1], this molecule showed a CC50 of 90 µM.

Regarding `NNC(=O)c1ccncc1` [ISONIAZID], the MIC in series [3] is 2 µM (≈ 0.274 µg/mL); in series [5], 29 µM (≈ 3.98 µg/mL).
